The source of these data is ChEMBL document CHEMBL3751849, “Design, Synthesis, and Biological Characterization of Novel Mitochondria Targeted Dichloroacetate-Loaded Compounds with Antileukemic Activity” (J Med Chem, 2016).

In data set [1] the test system is Leukemia cell. The experiment in a line: Reduction in basal oxygen consumption rate of mitochondria in human leukemia cells at 300 uM after 3 hrs by seahorse analyzer. Type of data set: functional. An outline of the steps:
(§1)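 Leukemic cells were treated for 3 h at 300 μM, then plated at 3 × 10^5 cells/well on poly-L-lysine. They were held 1 h at 37 °C without CO2 and run on an XFe96 Mito stress test. Additions were made sequentially: oligomycin 1.0 μM, FCCP 1.0 μM, then antimycin A plus rotenone at 1.0 μM each. OCR was expressed as pmol O2/min and normalized to cell number. Coupling efficiency and spare capacity were calculated after subtracting non-mitochondrial OCR. Data are from six independent experiments.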

Data set [2] can be described thus: Cytotoxicity against human HL60 cells at 3 to 300 uM after 48 hrs by MTT assay. Format: cell-based. The settings on record: hl-60, 48 h. In a few lines: (§2)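 Cells seeded at 1 × 10^6 cells/mL. JVM-2, MAVER and HL-60 were grown in RPMI-1640; MEC-1 and MEC-2 were grown in IMDM. Primary cells were grown in RPMI-1640. All media carried 10% FBS, L-glutamine and penicillin/streptomycin. Test agents were added at 3–300 μM, and DCA at 1–30 mM.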

The nature of data set [3]: Cytotoxicity against human MEC1 cells at 3 to 300 uM after 48 hrs by MTT assay. Type of data set: cell-based. The settings on record: mec1, 48 h. An outline of the steps:
as §2

A short description of data set [4]: Cytotoxicity against human JVM2 cells at 3 to 300 uM after 48 hrs by MTT assay. To be noted: jvm-2, 48 h. Format: cell-based. In a few lines: as §2
Data set [5] in a line: Cytotoxicity against human Maver1 cells at 3 to 300 uM uM after 48 hrs by MTT assay. Type of data set: cell-based. To be noted: maver1, 48 h. An outline of the steps: as §2
Data set [6] can be described thus: Cytotoxicity against human MEC2 cells at 3 to 300 uM after 48 hrs by MTT assay. Format: cell-based. To be noted: mec2, 48 h. An outline of the steps:
as §2

A short description of data set [7]: (§3) Cytotoxicity against human MEC1 cells after 48 hrs by MTT assay. Type of data set: functional, cell-based. The settings on record: MEC1, 48 h. In a few lines: as §2
Data set [8] in a line: (§4) Cytotoxicity against human MEC2 cells after 48 hrs by MTT assay. Type of data set: functional, cell-based. To be noted: MEC2, 48 h. In a few lines:
as §2

In data set [9] the test system is JVM-2. The experiment in a line: Induction of apoptosis in human JVM2 cells assessed as early apoptotic cells at 10 mM after 48 hrs by annexin V-FITC/PI-staining based FACS analysis (reference value: 1.6%). Format: functional. In a few lines: (§5)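 JVM-2 cells seeded at 1 × 10^6 cells/mL in RPMI-1640 with 10% FBS and treated 48 h. Annexin V-FITC/PI staining read by flow cytometry, giving percentage of apoptotic leukemic cells. Mean ± SD of at least three independent experiments; p < 0.05 versus untreated cultures.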

In data set [10] the test system is JVM-2. The experiment in a line: Induction of apoptosis in human JVM2 cells assessed as late apoptotic cells at 10 mM after 48 hrs by annexin V-FITC/PI-staining based FACS analysis (reference value: 11%). Format: functional. An outline of the steps:
as §5

Data set [11] is described as follows: Induction of apoptosis in human primary B-CLL cells assessed as early apoptotic cells at 30 mM after 48 hrs by annexin V-FITC/PI-staining based FACS analysis (reference value: 10.7%). Type of data set: functional.
The nature of data set [12]: Induction of apoptosis in human primary B-CLL cells assessed as late apoptotic cells at 30 mM after 48 hrs by annexin V-FITC/PI-staining based FACS analysis (reference value: 8.5%). Format: functional.
Data set [13] in a line: Upregulation of p21 mRNA expression in human primary B-CLL cells at 300 uM after 24 to 48 hrs by qRT-PCR analysis. Type of data set: functional, cell-based.
Data set [14] deals with B-CLL. The data set can be described thus: Induction of p21 protein level in human primary B-CLL cells at 300 uM after 24 to 48 hrs by Western blot analysis. Type of data set: functional, cell-based. An outline of the steps: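 Primary B-CLL patient cells treated 24 or 48 h, lysed and analysed by Western blot using anti-p21 (C-19) antibody to detect p21 protein induction.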

A short description of data set [15]: Cell cycle arrest in human JVM2 cells assessed as accumulation at S phase at 30 mM after 48 hrs by BrdU/PI-staining based FACS analysis (reference value: 40%). Format: functional. The settings on record: JVM-2.
A short description of data set [16]: (§6) Cytotoxicity against human JVM2 cells after 48 hrs by MTT assay. Type of data set: functional, cell-based. To be noted: JVM-2, 48 h. An outline of the steps: as §2
Data set [17] can be described thus: (§7) Cytotoxicity against human HL60 cells after 48 hrs by MTT assay. Type of data set: functional, cell-based. The settings on record: HL-60, 48 h. In a few lines:
as §2

Data set [18] can be described thus: (§8) Cytotoxicity against human Maver1 cells after 48 hrs by MTT assay. To be noted: Maver1, 48 h. Type of data set: functional, cell-based. In a few lines:
as §2

The subject of data set [19] is MEC1. The description is as §3. Format: functional, cell-based. An outline of the steps:
as §2

The subject of data set [20] is MEC2. The description is as §4. Type of data set: functional, cell-based. An outline of the steps:
as §2

Data set [21] has as its system JVM-2. The experiment in a line: Induction of apoptosis in human JVM2 cells assessed as early apoptotic cells at 300 uM after 48 hrs by annexin V-FITC/PI-staining based FACS analysis (reference value: 1.6%). Format: functional.
Data set [22] relates to JVM-2. The data set can be described thus: Induction of apoptosis in human JVM2 cells assessed as late apoptotic cells at 300 uM after 48 hrs by annexin V-FITC/PI-staining based FACS analysis (reference value: 11%). Format: functional.
Data set [23] can be described thus: Induction of apoptosis in human primary B-CLL cells assessed as early apoptotic cells at 300 uM after 48 hrs by annexin V-FITC/PI-staining based FACS analysis (reference value: 10.7%). Type of data set: functional.
The nature of data set [24]: Induction of apoptosis in human primary B-CLL cells assessed as late apoptotic cells at 300 uM after 48 hrs by annexin V-FITC/PI-staining based FACS analysis (reference value: 8.5%). Type of data set: functional.
The test system of data set [25] is Plasma. The experiment in a line: Metabolic stability in BALB/c mouse plasma assessed as compound remaining at 57 mg/kg, sc after >5 hrs by HPLC-MS analysis. Type of data set: ADME, organism-based. The settings on record: in vivo. An outline of the steps:
(§9)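 Female BALB/c mice, 8 weeks old (n = 12), received one sc dose of 57 mg/kg in 200 μL PBS/25% DMSO. Tail-vein blood was drawn at 1, 2.5, 4, 5.5, 7, 16 and 24 h, and plasma was stored at −80 °C. Plasma (100 μL) was diluted in 300 μL acetonitrile/water/TFA and filtered. It was then analysed by nano-HPLC-MS on a C-18 column, using a 15-min water-to-acetonitrile gradient with 0.1% formic acid.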

The subject of data set [26] is Plasma. The experiment in a line: Retention time in BALB/c mouse plasma at 57 mg/kg, sc after 4 hrs by HPLC-MS analysis. Format: ADME, organism-based. To be noted: in vivo. An outline of the steps: as §9
In data set [27] the test system is Leukemia cell. The experiment in a line: Reduction in maximal oxygen consumption rate of mitochondria in human leukemia cells pretreated at 300 uM for 3 hrs followed by FCCP addition by seahorse analyzer. Type of data set: functional. In a few lines:
as §1

Data set [28] concerns Leukemia cell. The experiment in a line: Reduction in mitochondrial coupling efficiency in human leukemia cells pretreated at 300 uM for 3 hrs followed by antimycin A/rotenone addition by seahorse analyzer. Format: functional, cell-based. An outline of the steps:
as §1

The nature of data set [29]: Cell cycle arrest in human JVM2 cells assessed as accumulation at S phase at 300 uM after 48 hrs by BrdU/PI-staining based FACS analysis (reference value: 40%). Type of data set: functional. The settings on record: JVM-2.
For data set [30], the system named is Plasma. The experiment in a line: Drug metabolism in BALB/c mouse plasma at 57 mg/kg, sc after >5 hrs by HPLC-MS analysis. Format: ADME, organism-based. The settings on record: in vivo. In a few lines:
as §9

For data set [31], the system named is Leukemia cell. The experiment in a line: Reduction in mitochondrial spare respiratory capacity in human leukemia cells pretreated at 300 uM for 3 hrs followed by antimycin A/rotenone addition by seahorse analyzer. Format: functional, cell-based. In a few lines: as §1
Data set [32] deals with JVM-2. The description is as §6. Type of data set: functional, cell-based. An outline of the steps:
as §2

The subject of data set [33] is PBMC. The data set can be described thus: Cytotoxicity against human PBMC cells after 48 hrs by MTT assay. Format: cell-based. An outline of the steps: as §2
The test system of data set [34] is HL-60. The data set is described as §7. Format: functional, cell-based. An outline of the steps:
as §2

Data set [35] has as its system Maver1. Described as §8. Type of data set: functional, cell-based. In a few lines:
as §2

A short description of data set [36]: Cytotoxicity against human HL60 cells at 30 uM after 48 hrs by MTT assay. Format: cell-based. The settings on record: hl-60, 48 h. In a few lines: as §2
A short description of data set [37]: Cytotoxicity against human JVM2 cells at 30 uM after 48 hrs by MTT assay. Type of data set: cell-based. To be noted: jvm-2, 48 h. In a few lines: as §2
Data set [38] is described as follows: Cytotoxicity against human Maver1 cells at 30 uM after 48 hrs by MTT assay. Format: cell-based. To be noted: maver1, 48 h. In a few lines: as §2
A short description of data set [39]: Cytotoxicity against human MEC1 cells at 30 uM after 48 hrs by MTT assay. The settings on record: mec1, 48 h. Type of data set: cell-based. An outline of the steps:
as §2

The nature of data set [40]: Cytotoxicity against human MEC2 cells at 30 uM after 48 hrs by MTT assay. To be noted: mec2, 48 h. Format: cell-based. In a few lines: as §2

The source made the active and inactive calls. No cut-off for these calls is given here.

As to `C[N+](CCNC(=O)C(Cl)Cl)(CCNC(=O)C(Cl)Cl)CCNC(=O)C(Cl)Cl`, in [1], the result was inactive.

As to `CC(C)(C)OC(=O)NCC[N+](C)(CCNC(=O)OC(C)(C)C)CCNC(=O)OC(C)(C)C.[I-]`, the Activity entry in data set [2], in data set [3], in [4], in data set [5] and in data set [6] was “Non-toxic” in each case.

As to `O=C(O)C(Cl)Cl` [DICHLOROACETIC ACID], the concentration for half-maximal inhibition (IC50) in [7] turned out to be 8290 µM; in data set [8], 12200 µM; in data set [16], 11500 µM; in [17], 13900 µM; in data set [18] it was 11800 µM. The Activity in data set [9] worked out at 2.8%; in data set [10], 26.8%; in data set [11], 20.7%; in data set [12], 45.4%; in data set [15], 15%. The result in [13] and in [14] was Active.

Consider `O=C(NCCN(CCNC(=O)C(Cl)Cl)CCNC(=O)C(Cl)Cl)C(Cl)Cl`, for which the half-maximal inhibitory concentration (IC50) in data set [7] amounted to 400 µM; in data set [8], 370 µM; in [16], 410 µM; in [33], 1260 µM; in [17] it was 340 µM; in data set [18] it was 550 µM. The Activity entry in data set [19] is “Dose-dependent effect”; in data set [20], “Dose-dependent effect”; in [21] it was 1.1%; in [22], 25.5%; in data set [23], 14.4%; in data set [24], 42.8%. In addition, the Activity in data set [29] was 22%; in data set [32] it was “Dose-dependent effect”; in data set [34], “Dose-dependent effect”; in data set [35], “Dose-dependent effect”. The result in data set [13], in data set [14], in [1], in data set [27], in [28] and in [31] was Active. Besides, the Stability entry in data set [25] is recorded as “Stable”. The Retention_time in data set [26] was determined as 0.455 min. Besides, the Drug metabolism entry in [30] is reported as “metabolite_notdetected”.

Turning to `CC(=O)OCC(COC(C)=O)(COC(C)=O)NC(=O)CCCCC[P+](c1ccccc1)(c1ccccc1)c1ccccc1.[Br-]`, the Activity result in data set [36], in data set [37], in [38], in data set [39] and in data set [40] was “Toxic” each time.

Turning to `CC(C)(C)OC(=O)NCCN(CCNC(=O)OC(C)(C)C)CCNC(=O)OC(C)(C)C`, the Activity entry in data set [2] was “Non-toxic”; in [3], “Non-toxic”; in [4] it was “Non-toxic”; in data set [5] it was “Non-toxic”; in data set [6], “Non-toxic”; in data set [21], 1.3%. Further, the figures for the Activity in data set [22] and in data set [29] were 10.9% and 41%, respectively.
